MEKK3 PB1 HTS – raises or lowers MEK5 binding to the human MEKK3 PB1 domain. AID 1529. actives 1.4% (n = 290,000). binding response (% of control), % at 10 µM. Q99759. bead-based flow cytometry, Alexa488-MEK5 binding to MEKK3; actives lie on both sides; 0 = blocked by unlabeled MEK5, 100 = vehicle;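 active means binding response more than 3 SD above or below the average of its plate-row segment, actives on both sides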;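 further: Alexa488 bead fluorescence after subtracting the streptavidin-only scavenger bead signal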
GSK3beta inhib – human GSK3beta kinase inhibition; GST-GSK3beta kinase, ADP-Glo luminescence, 60 min; stronger effect = lower value; activity score (negative = inhibition), % at 10 µM; actives 0.038% (n = 300,000);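 active means more than half of replicate wells score below -50%, meaning over 50% inhibition versus plate controls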;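 further: 0% = median DMSO wells and -100% = median GW8510 positive control wells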
Target sequence (P49841 whole entry, looked up): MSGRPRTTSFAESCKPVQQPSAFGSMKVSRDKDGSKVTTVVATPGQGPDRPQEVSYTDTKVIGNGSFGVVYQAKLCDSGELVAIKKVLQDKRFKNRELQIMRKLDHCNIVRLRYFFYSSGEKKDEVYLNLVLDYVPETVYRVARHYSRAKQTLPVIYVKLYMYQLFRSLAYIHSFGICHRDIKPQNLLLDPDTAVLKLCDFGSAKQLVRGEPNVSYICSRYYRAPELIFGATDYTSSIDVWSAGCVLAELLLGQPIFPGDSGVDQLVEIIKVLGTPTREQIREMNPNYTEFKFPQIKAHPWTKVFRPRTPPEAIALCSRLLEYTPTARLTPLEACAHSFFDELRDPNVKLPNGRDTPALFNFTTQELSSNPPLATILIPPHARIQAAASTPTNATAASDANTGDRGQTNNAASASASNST
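Test system: GST-fused GSK3beta enzyme, cell-free | Quantity: 1.6 ng GST-GSK3beta enzyme per well | Reagent: 25 µM ATP with peptide substrate | Schedule: 60 min enzyme reaction, room temperature | Signal: Luminescent ADP-Glo measurement of ADP formed | Read-out basis: Score relative to plate controls | Control set: DMSO and 20 µM GW8510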
MEKK2mut PB1 HTS – signal of MEK5 binding to mutant human MEKK2 PB1 domain. bead flow cytometry, Alexa488-MEK5 binding to MEKK2 mutant. actives 0.35% (n = 290,000). AID 1530. percent response, % at 10 µM; in the data active means percent response above about 24%, passing the limit was not always enough
MEKK2wt PB1 HTS – raises or lowers MEK5 binding to wildtype human MEKK2 PB1 domain. AID 1531. binding response (% of control), % at 10 µM. Q9Y2U5. actives 1.1% (n = 290,000). bead flow cytometry, Alexa488-MEK5 binding to MEKK2 WT; actives lie on both sides; in the data active means binding response below about 67% or above about 130%
STK33 inh – inhibitors of human STK33 kinase. actives 0.073% (n = 320,000). AID 2661. Q9BYT3. inhibition, % at 10 µM. purified STK33, MBP phosphorylation, ADP-Glo luminescence;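 active means inhibition at or above 25%, using the most active replicate where run in duplicate; inactive means inhibition below 25%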
GSK3 alpha inh – inhibitors of human GSK-3 alpha kinase; P49840; AID 2650; inhibition, % at 10 µM; ADP-Glo luminescence, 60 min; actives 0.1% (n = 320,000);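 active means more than half of replicates show inhibition above 20%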;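 further: GST-tagged GSK-3 alpha with peptide substrate and 25 µM ATP; 0% = DMSO neutral wells and 100% = GW8510 positive control wells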
MEKK2wt confirm – raises or lowers MEK5 binding to wildtype human MEKK2, retest; shares compounds with MEKK3 PB1 HTS; bead flow cytometry, Alexa488-MEK5 binding to MEKK2 WT; actives lie on both sides; binding response (% of control), % at 10 µM; actives 2.4% (n = 5,900); in the data active means binding response below about 16% or above about 210%; inactive means in between
MEKK2mut-MEK5 – signal of MEK5 binding to mutant human MEKK2, retest | shares compounds with MEKK3 PB1 HTS | bead flow cytometry, Alexa488-MEK5 binding to MEKK2 mutant | percent response, % at 10 µM | actives 2% (n = 5,900) | AID 1893; in the data active means percent response mostly above about 71%, no sharp cut-off; inactive means mostly below about 38%;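 further: higher means compound restores mutant binding toward wildtype level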
MEKK3-MEK5 inh – confirmation of inhibitors of MEK5 binding to human MEKK3; shares compounds with MEKK3 PB1 HTS; bead flow cytometry, Alexa488-MEK5 binding to MEKK3; stronger effect = lower value; binding response (% of control), % at 10 µM; actives 1.8% (n = 5,900);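 active means binding response below 72% of control, or above a set upper limit, though filed actives all read lower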;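 further: 100% = DMSO only wells and 0% = binding blocked by excess unlabeled MEK5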
An asterisk follows results filed as active; x = no result shown; [ ] = another dose, or the depositor's remark. An excerpt weighted towards active compounds, which were near 2.1% of everything screened.

SMILES	MEKK3 PB1 HTS	GSK3beta inhib	MEKK2mut PB1 HTS	MEKK2wt PB1 HTS	STK33 inh	GSK3 alpha inh	MEKK2wt confirm	MEKK2mut-MEK5	MEKK3-MEK5 inh
CCC(CC)c1nnc(NC(=O)C2CC(=O)N(c3ccc4c(c3)OCCO4)C2)s1 (stereo not given)	135*	0	1	110	x	x	66	-18	61*
CC1CCC2C(=O)N(c3ccc(NC4CCN(Cc5ccccc5)CC4)c([N+](=O)[O-])c3)C(=O)C2C1 (stereo not given)	70*[inhibitor]	2	-8	106	0	-3	117	16	103
CN1CCN(CCCCOc2ccccc2C=O)CC1	128*	2	28	200*	1	1	172	47	105
Cc1ccc(C(=O)N/C(=C\c2ccc(Br)cc2)c2nc(=S)[nH][nH]2)cc1	97	1	-10	65*[inhibitor]	-1	0	82	-15	96
COc1ccc(C(=O)/C=C/Nc2ccc([N+](=O)[O-])cc2)cc1	70*[inhibitor]	1	-1	91	-2	-1	101	2	103
O=C(c1ccco1)N1c2ccccc2Sc2ccccc21	98	-1	1	97	0	2	x	x	x
C[C@@H](NC(=O)c1ncn(Cc2ccccc2)c1C(=O)N[C@H](C)c1ccccc1)c1ccccc1	x	x	x	x	0	-1	x	x	x
Cc1c(C#N)c(N=CN(C)C)c(C(=O)c2ccc(Br)cc2)n1-c1ccccc1	103	-2	2	69*[inhibitor]	-6	-1	96	-1	102
NCCc1c(-c2ccccc2)n(-c2ccccc2)c2ccccc12	108	-7	62*	197*	x	x	155	35	111
COc1ccccc1NC(=O)C(=O)NNS(=O)(=O)c1ccc2ccccc2c1	131*	-1	31	118	0	-6	103	5	101
CCn1cc(Br)c(C(=O)Nc2ccc(Cl)c(Cl)c2)n1	86	0	-3	97	2	-3	x	x	x
COc1ccccc1CCc1nnc(CCC(=O)NC(C)Cc2cccnc2)o1 (stereo not given)	47*[inhibitor]	0	-16	55	-1	1	101	3	105
O=C(Nc1ccc(C2=NCCN2)cc1)c1ccc(C(=O)Nc2ccc(C3=NCCN3)cc2)c([N+](=O)[O-])c1	63*[inhibitor]	-3	32	151*	0	0	104	6	46*
COc1ccc2occ(C(=O)c3ccc(N)cc3)c2c1	102	-4	6	103	0	6	x	x	x
COc1ccc(CCNC(=O)CSc2nc(O)cc(=O)[nH]2)cc1OC	134*	2	29	114	-1	-3	106	10	110
CS(=O)(=O)N1CCc2cc(C(=O)N3CCCC3)ccc21	132*	6	1	119	-1	-1	97	-4	104
COc1ccc(Nc2nc(N)c([N+](=O)[O-])c(NC3CCCCC3)n2)cc1	101	0	1	101	-2	9	x	x	x
CCN(CC(O)CON=C1c2ccccc2-c2ccccc21)S(=O)(=O)c1ccc(C)cc1 (stereo not given)	141*	-3	0	110	-1	0	93	-5	100
Cc1[nH]c(=S)c(C#N)c2c1CCCC2	101	-3	-10	103	0	-1	x	x	x
CCn1ccnc1CN(C)Cc1cn(-c2cccc(C)c2)nc1-c1cccc(F)c1	104	1	12	131	0	0	x	x	x
COc1ccc(C2=NO[C@@H]3[C@@H]4C[C@@H]([C@H]5C(=O)N(C)C(=O)[C@@H]45)[C@H]23)cc1	153*	-8	2	107	-1	-1	101	-1	100
COc1cccc2sc(N(CCCN(C)C)C(=O)c3ccc(S(=O)(=O)N4CCCc5ccccc54)cc3)nc12	110	-2	38*	187*	0	-1	172	39	107
Cc1ccccc1C(=O)NC(=S)Nc1ccc2[nH]c(=O)[nH]c2c1	135*	0	3	117	0	-2	96	-1	99
COc1cc(O)c(C(CCN2CCCCC2)c2cc(OC)c(OC)c(OC)c2)c(OC)c1 (stereo not given)	94	2	3	90	-1	-2	x	x	x
COc1cc(CNCCCN2CCOCC2)ccc1OCC(=O)Nc1cccc(C(F)(F)F)c1	104	-1	8	119	1	x	x	x	x
SMILES	MEKK3 PB1 HTS	GSK3beta inhib	MEKK2mut PB1 HTS	MEKK2wt PB1 HTS	STK33 inh	GSK3 alpha inh	MEKK2wt confirm	MEKK2mut-MEK5	MEKK3-MEK5 inh
Cc1ccc(-n2nnnc2SCC(=O)NC2CCCc3ccccc32)cc1 (stereo not given)	140*	4	-1	101	-2	-1	103	1	104
C/C(=N\NC(=O)C1CC1)c1ccc2c(c1)OCCO2	4.0*[inhibitor]	-2	-46	6.0*[inhibitor]	-1	1	109	7	105
O=C(OCC(=O)N1CCN(C(=O)c2ccco2)CC1)c1ccc(Cl)cc1	x	x	x	x	0	0	x	x	x
CC(=O)OCCNc1cc(SCc2ccco2)c2nonc2c1[N+](=O)[O-]	146*	0	1	113	-1	0	107	6	106
O=C(NC(=S)Nc1ccc(CN2CCCCC2)cc1)c1cccc(OCc2ccccc2)c1	113	1	63*	220*	4	-1	173	25	104
COc1ccc(OC)c(C(=O)c2coc3ccc(O)c(CN(C)C)c23)c1	94	3	10	99	-1	0	x	x	x
Cc1ccccc1CNC(=O)C(=O)NCCC1CCCCN1S(=O)(=O)c1cccs1 (stereo not given)	x	4	x	x	x	x	x	x	x
C#CCOCCOCCOCCNc1nc(N2CCOCC2)nc(N2CCN(C(=O)[C@H](Cc3cc4ccccc4[nH]3)n3cc([C@@H](N)C(C)CC)nn3)CC2)n1 (stereo not given in full)	101	2	11	126	-2	-3	x	x	x
Cc1nc2nc(SCC(=O)NCCN3CCOCC3)nn2c(C)c1Cc1ccccc1	100	2	1	102	-1	-2	x	x	x
O=C(N/N=C/c1ccccc1)NC1CCCCC1	67*[inhibitor]	2	0	102	0	0	95	-4	93
